Experimental data as given in ChEMBL document CHEMBL5376013, “Design, synthesis and biological evaluation of novel morpholinopyrimidine-5-carbonitrile derivatives as dual PI3K/mTOR inhibitors” (RSC Med Chem, 2024).

Experiments:
Assay type in all cases: functional
Conditions in all cases: read-out: GI
CCRF-CEM = test: Antitumor activity against human CCRF-CEM cells assessed as growth inhibition at 10 uM relative to control
Procedure, shortened: (§1)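 After drug addition, plates were incubated 48 h at 37 °C under 5% CO2. Adherent cells were fixed with cold TCA (10% final, 60 min, 4 °C) and suspension cells with 16% final TCA. Staining used 0.4% SRB in 1% acetic acid, solubilized in 10 mM trizma, read at A515. Percent growth was calculated from time-zero, control and treated absorbances.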

HL-60 = test: Antitumor activity against human HL-60 cells assessed as growth inhibition at 10 uM relative to control; procedure, shortened: as §1
K562 = test: Antitumor activity against human K562 cells assessed as growth inhibition at 10 uM relative to control; procedure, shortened: as §1
MOLT-4 = test: Antitumor activity against human MOLT-4 cells assessed as growth inhibition at 10 uM relative to control; procedure, shortened: as §1
RPMI-8226 = test: Antitumor activity against human RPMI-8226 cells assessed as growth inhibition at 10 uM relative to control; procedure, shortened: as §1
SR = test: Antitumor activity against human SR cells assessed as growth inhibition at 10 uM relative to control
Procedure, shortened: (§2)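 Drug exposure 48 h at 37 °C, 5% CO2. Adherent cells fixed with cold TCA (10% final), suspension cells with TCA (16% final). Stained with 0.4% SRB in 1% acetic acid, dissolved in 10 mM Tris, A515. Growth relative to time-zero and untreated control.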

A549 = test: Antitumor activity against human A549 cells assessed as growth inhibition at 10 uM relative to control; procedure, shortened: as §1
HOP-62 = test: Antitumor activity against human HOP-62 cells assessed as growth inhibition at 10 uM relative to control; procedure, shortened: as §1
HOP-92 = test: Antitumor activity against human HOP-92 cells assessed as growth inhibition at 10 uM relative to control; procedure, shortened: as §1
NCI-H226 = test: Antitumor activity against human NCI-H226 cells assessed as growth inhibition at 10 uM relative to control; procedure, shortened: as §1
NCI-H23 = test: Antitumor activity against human NCI-H23 cells assessed as growth inhibition at 10 uM relative to control; procedure, shortened: as §1
NCI-H522 = test: Antitumor activity against human NCI-H522 cells assessed as growth inhibition at 10 uM relative to control; procedure, shortened: as §1
COLO 205 = test: Antitumor activity against human COLO 205 cells assessed as growth inhibition at 10 uM relative to control; procedure, shortened: as §1
HCT-116 = test: Antitumor activity against human HCT-116 cells assessed as growth inhibition at 10 uM relative to control; procedure, shortened: as §1
HCT-15 = test: Antitumor activity against human HCT-15 cells assessed as growth inhibition at 10 uM relative to control; procedure, shortened: as §1
HT-29 = test: Antitumor activity against human HT-29 cells assessed as growth inhibition at 10 uM relative to control; procedure, shortened: as §1
SW-620 = test: Antitumor activity against human SW-620 cells assessed as growth inhibition at 10 uM relative to control; procedure, shortened: as §2
SF-268 = test: Antitumor activity against human SF-268 cells assessed as growth inhibition at 10 uM relative to control; procedure, shortened: as §1
SF-295 = test: Antitumor activity against human SF-295 cells assessed as growth inhibition at 10 uM relative to control; procedure, shortened: as §1
SF-539 = test: Antitumor activity against human SF-539 cells assessed as growth inhibition at 10 uM relative to control; procedure, shortened: as §1
SNB-75 = test: Antitumor activity against human SNB-75 cells assessed as growth inhibition at 10 uM relative to control; procedure, shortened: as §2
U-251 = test: Antitumor activity against human U-251 cells assessed as growth inhibition at 10 uM relative to control; procedure, shortened: as §2
LOX IMVI = test: Antitumor activity against human LOX IMVI cells assessed as growth inhibition at 10 uM relative to control; procedure, shortened: as §1
Malme-3M = test: Antitumor activity against human Malme-3M cells assessed as growth inhibition at 10 uM relative to control; procedure, shortened: as §1
MDA-MB-435 = test: Antitumor activity against human MDA-MB-435 cells assessed as growth inhibition at 10 uM relative to control; procedure, shortened: as §1
SK-MEL-2 = test: Antitumor activity against human SK-MEL-2 cells assessed as growth inhibition at 10 uM relative to control; procedure, shortened: as §1
SK-MEL-5 = test: Antitumor activity against human SK-MEL-5 cells assessed as growth inhibition at 10 uM relative to control; procedure, shortened: as §2
UACC-62 = test: Antitumor activity against human UACC-62 cells assessed as growth inhibition at 10 uM relative to control; procedure, shortened: as §2
IGROV-1 = test: Antitumor activity against human IGROV-1 cells assessed as growth inhibition at 10 uM relative to control; procedure, shortened: as §1
OVCAR-8 = test: Antitumor activity against human OVCAR-8 cells assessed as growth inhibition at 10 uM relative to control; procedure, shortened: as §1
NCI/ADR-RES = test: Antitumor activity against human NCI-ADR-RES cells assessed as growth inhibition at 10 uM relative to control; procedure, shortened: as §1
SK-OV-3 = test: Antitumor activity against human SK-OV-3 cells assessed as growth inhibition at 10 uM relative to control; procedure, shortened: as §2
786-0 = test: Antitumor activity against human 786-0 cells assessed as growth inhibition at 10 uM relative to control; procedure, shortened: as §1
A498 = test: Antitumor activity against human A498 cells assessed as growth inhibition at 10 uM relative to control; procedure, shortened: as §1
ACHN = test: Antitumor activity against human ACHN cells assessed as growth inhibition at 10 uM relative to control; procedure, shortened: as §1
CAKI-1 = test: Antitumor activity against human CAKI-1 cells assessed as growth inhibition at 10 uM relative to control; procedure, shortened: as §1
RXF 393 = test: Antitumor activity against human RXF 393 cells assessed as growth inhibition at 10 uM relative to control; procedure, shortened: as §1
SN12C = test: Antitumor activity against human SN12C cells assessed as growth inhibition at 10 uM relative to control; procedure, shortened: as §2
TK-10 = test: Antitumor activity against human TK-10 cells assessed as growth inhibition at 10 uM relative to control; procedure, shortened: as §2
UO-31 = test: Antitumor activity against human UO-31 cells assessed as growth inhibition at 10 uM relative to control; procedure, shortened: as §2
DU-145 = test: Antitumor activity against human DU-145 cells assessed as growth inhibition at 10 uM relative to control; procedure, shortened: as §1
MCF7 = test: Antitumor activity against human MCF7 cells assessed as growth inhibition at 10 uM relative to control; procedure, shortened: as §1
MDA-MB-231 = test: Antitumor activity against human MDA-MB-231 cells assessed as growth inhibition at 10 uM relative to control; procedure, shortened: as §1
Hs-578T = test: Antitumor activity against human Hs-578T cells assessed as growth inhibition at 10 uM relative to control; procedure, shortened: as §1
T47D = test: Antitumor activity against human T47D cells assessed as growth inhibition at 10 uM relative to control; procedure, shortened: as §2
MDA-MB-468 = test: Antitumor activity against human MDA-MB-468 cells assessed as growth inhibition at 10 uM relative to control; procedure, shortened: as §1

Measured: inhibition of growth at 10 µM

N#Cc1c(-c2ccc(Cl)cc2)nc(N/N=C2/C(=O)Nc3ccc(Cl)cc32)nc1N1CCOCC1
26.9%: A498
17.1%: MDA-MB-231
31.3%: SNB-75
< 1%: CCRF-CEM | HL-60 | K562 | MOLT-4 | RPMI-8226 | SR | A549 | HOP-62 | NCI-H522 | HCT-116 | HT-29 | SW-620 | SF-268 | SF-295 | SF-539 | U-251 | MDA-MB-435 | SK-MEL-2 | SK-MEL-5 | UACC-62 | IGROV-1 | OVCAR-8 | SK-OV-3 | 786-0 | ACHN | CAKI-1 | RXF 393 | SN12C | TK-10 | DU-145 | Hs-578T | T47D | MDA-MB-468
10.5%: HOP-92 | NCI-H226
32.5%: UO-31
11.2%: Malme-3M
1%: COLO 205 | HCT-15 | MCF7
15.2%: NCI-H23
16.8%: LOX IMVI
11.7%: NCI/ADR-RES

N#Cc1c(-c2ccc(Cl)cc2)[nH]c(=S)[nH]c1=O
10.2%: UO-31
< 1%: CCRF-CEM | HL-60 | K562 | MOLT-4 | RPMI-8226 | SR | A549 | HOP-62 | HOP-92 | NCI-H226 | NCI-H23 | NCI-H522 | COLO 205 | HCT-116 | HCT-15 | HT-29 | SW-620 | SF-268 | SF-295 | SF-539 | U-251 | LOX IMVI | Malme-3M | MDA-MB-435 | SK-MEL-2 | SK-MEL-5 | UACC-62 | IGROV-1 | OVCAR-8 | NCI/ADR-RES | SK-OV-3 | 786-0 | A498 | ACHN | CAKI-1 | RXF 393 | SN12C | TK-10 | DU-145 | MCF7 | MDA-MB-231 | Hs-578T | T47D | MDA-MB-468
14.7%: SNB-75

N#Cc1c(-c2ccc(Cl)cc2)nc(N/N=C/c2cccc(F)c2)nc1N1CCOCC1
22.3%: RPMI-8226
11.2%: T47D
< 1%: HL-60 | SR | A549 | HOP-92 | NCI-H226 | NCI-H23 | HCT-116 | SW-620 | SF-268 | SF-295 | SF-539 | Malme-3M | MDA-MB-435 | SK-MEL-2 | SK-MEL-5 | UACC-62 | OVCAR-8 | NCI/ADR-RES | SK-OV-3 | 786-0 | RXF 393 | SN12C | TK-10 | DU-145 | MDA-MB-231 | Hs-578T | MDA-MB-468
35.8%: SNB-75
15%: K562
21.1%: U-251
37.5%: UO-31
10.3%: HOP-62
10.2%: ACHN
17.4%: IGROV-1
17%: A498
27.2%: COLO 205
11.8%: LOX IMVI
21.3%: HCT-15
13.7%: CAKI-1
< 12.4%: MCF7
11.6%: NCI-H522
19.6%: CCRF-CEM
30%: HT-29
25.9%: MOLT-4
